Tests used:
[1] = target: Human immunodeficiency virus type 1 reverse transcriptase (Human immunodeficiency virus 1, UniProt Q72547); experiment: Inhibition of human immunodeficiency virus-1 reverse transcriptase associated RNase H activity using 18-nucleotide 3,-fluorescein-labeled RNA substrate by fluorescence resonance energy transfer assay
In short: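 Inhibition of HIV RT-associated RNase H activity was measured by a previously described method, with β-thujaplicinol as positive control and IC50 as the readout.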

[2] = tested on: Human immunodeficiency virus 1; experiment: Antiviral activity against HIV1 infected in human H9 cells assessed as protection against virus-induced cytopathic effect by tetrazolium reduction based colorimetric technique; type: functional, organism-based
In short: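 HIV cytopathicity assay run by a previously reported protocol. Compounds tested at up to 50 μM, with dideoxycytidine as positive control.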

[3] = tested on: CEM-SS; experiment: Cytotoxicity against human CEM-SS cells assessed as cell growth inhibition; type: cell-based
In short: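 CEM-SS cells were exposed to compounds at concentrations up to 50 μM, and cytotoxicity was scored as cell growth inhibition.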

Row | Structure (SMILES) | IC50 [1] | EC50 ([2]; h9) | IC50 [3] | EC50 ([2]; Human immunodeficiency virus 1, H9, read-out: EC50)
1 | C=C(C)[C@@H]1CCc2cc(O[C@@H]3O[C@H](COC(=O)CC(C)(O)CC(=O)O)[C@@H](O)[C@H](O)[C@H]3O)c(=O)cc(C)c2C1 (stereo partly specified) | 34 µM | Not Active | > 50 µM | –
2 | Cc1cc(=O)c(O[C@@H]2O[C@H](COC(=O)CC(C)(O)CC(=O)O)[C@@H](O)[C@H](O)[C@H]2O)cc2c1C[C@H](C(C)(C)O)CC2 (stereo partly specified) | > 50 µM | Not Active | > 50 µM | –
3 | CC(C)c1ccc(O)c(=O)c(O)c1 [BETA-THUJAPLICINOL] | 0.26 µM | Not Active | 2.3 µM | –
4 | Nc1ccn([C@H]2CC[C@@H](CO)O2)c(=O)n1 [ZALCITABINE] | – | – | 61 µM | 0.079 µM

— ChEMBL document CHEMBL3425428, “Sesquiterpenoid tropolone glycosides from Liriosma ovata” (J Nat Prod, 2015)
